# From PubChem
# T cell modulator: modulates CD8 T cell binding to vesicles. 330,000 tested, 0.068% active. AID 2052. 2C CD8+ T cell-vesicle binding, flow cytometry; active compounds read low. response (vesicle binding), % at 7 µM;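 active = response, share of CD8 T cells binding vesicles, and their 90th percentile fluorescence all below set limits, cut at about 80% in these data, passing the limit was not always enough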;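 note: values below 100% mean blocked vesicle binding to the CD8+ T cells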
#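 Also added: QL9-peptide-loaded Drosophila micro-vesicles bearing Ld, ICAM-1 and B7-1; Test system: purified 2C TCR transgenic mouse naive CD8+ T cells; Measured by: cytometric PE anti-B7-1 and Alexa647 anti-CD8 signals after 1% paraformaldehyde fixation; Timing: binding step 1.5 h, 37 °C, antibody labelling 20 min, ice.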
# NALP1 inh: blocks the NALP1 inflammasome reconstituted in yeast. 280,000 tested, 0.61% active. inhibition, % at 10 µM. AID 2071. S. cerevisiae NALP1/ASC/caspase-1 growth, X-gal OD620, 72 h; in the data active = inhibition mostly above about 24%, no sharp cut-off; inactive = mostly below about 32%
# NLRP3 yeast inh: NALP3 inhibition in yeast | 330,000 tested, 0.39% active | Yeast reconstituted NLRP3/ASC/caspase-1, beta-gal luminescence, 24 h | inhibition, % at 10 µM;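 active = inhibition of 50% or more; inactive = inhibition below 50%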;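 note: plate controls were induced DMSO wells for no effect and uninduced yeast grown without galactose for full effect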
# Bfl-1 A1 inh: inhibitors of the anti-apoptotic protein A1, read as caspase activation; 330,000 tested, 0.066% active; MEF A1-2A-BIM cells, Caspase-Glo 3/7 luminescence, 3 h; percent of clofoctol response, vehicle zero; caspase activation, % (test concentration not listed); AID 2462;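 active = over half of replicate activation scores above 10%, or exactly half above 10 with the replicate mean above 10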
# The depositor's hits bear a star; i = inactive; ? = inconclusive; · = no result shown. Most compounds without a hit are left out; they make up all but 1% or so of the library.
SMILES,T cell modulator,NALP1 inh,NLRP3 yeast inh,Bfl-1 A1 inh
Nc1c(-c2ccccc2)nc(Cl)nc1-c1ccccc1,281,34*,10,-1
COc1cccc(Cn2nnc(C(=O)Nc3cc(Cl)ccc3OC)c2N)c1,54,40*,4,1
CCCOC(=O)c1ccc(NC(=O)c2ccc(Br)o2)cc1,287,61*,40,-3
O=C(NCCc1ccccc1)c1cccs1,221,-10,13,1
CN(c1ccc(OCC(=O)Nc2ccc3[nH]c(=O)[nH]c3c2)cc1)S(=O)(=O)c1ccc(Cl)cc1,697,42*,-6,2
CC1(C)N=C(C(=O)c2ccccc2)N(O)C1(C)O (stereo not given),171,33*,11,1
Cc1cccc(N2C(=O)CC(Sc3nnc(C)s3)C2=O)c1 (stereo not given),216,35*,20,0
CS(=O)(=O)N(CC(=O)Nc1ccccc1C(=O)N1CCCC1)c1ccccc1Br,i,14,9,0
OCC[C@H]1C[C@@H](O)[C@H](O)[C@]2(Cc3ccccc3CCO2)O1,i,·,16,1
COc1ccc(NC(=S)N(C(C)C)C2CCN(C(C)C)CC2)cc1Cl,410,47*,8,-1
O=C(Nc1cccc(O)c1)c1cccc(NC(=O)c2cccs2)c1,426,-1,17,1
O=C(Cn1c(=O)cnc2ccccc21)NC1CCC(O)CC1 (stereo not given),42,·,12,0
O=c1c(-c2ccco2)[n+]([O-])c2ccccc2n1OCc1c(F)cccc1F,213,-12,19,0
CC1(C)CC2(CCCN3C(=O)CSC32)CCS1 (stereo not given),241,38*,10,2
Clc1ccccc1CO/N=C1\CCCc2nonc21,195,43*,23,0
O=[N+]([O-])c1ccc2oc(C(O)c3cccc(Cl)c3)cc2c1 (stereo not given),330,3,11,1
O=C(/C=C/c1cccc(Br)c1)c1ccc2c(c1)OCO2,276,-2,29,2
O=C(C1CCCN(Cc2cccc(Cl)c2)C1)N1CCCCC1 (stereo not given),141,14,6,1
Cc1ccsc1C(=O)OCC(=O)NC1CCCC1,606,·,30,·
O=C(O)CC1Sc2nnc(COc3ccc(Cl)cc3)n2N=C1c1ccccc1 (stereo not given),477,6,-11,1
CCCn1nnc(NC(=O)c2cccc(Cl)c2)n1,129,20,10,-2
c1ccc(-c2nnc(-c3ccccn3)nn2)nc1,271,·,11,-7
Cc1nn(-c2ccccc2)c2[nH]c(=O)cc(C(F)(F)F)c12,281,38*,8,0
CCN1/C(=C/C=C/C=C/c2sc3ccccc3[n+]2CC)Sc2ccccc21,852,133*,19,-1
Cc1ccc(-c2cc(-c3ccccc3)no2)c(O)c1,506,27,·,-9
SMILES,T cell modulator,NALP1 inh,NLRP3 yeast inh,Bfl-1 A1 inh
Cc1cccnc1Nc1nc(-c2ccccc2)cs1,248,25,38,-7
O=C(NCCCN1CCOCC1)c1ccc(CS(=O)(=O)Cc2ccccc2Cl)o1,145,29*,1,0
CCS(=O)(=O)c1ncc(Cl)c(C(=O)Nc2ccc(S(=O)(=O)N(C)c3ccccc3)cc2)n1,125,16,33,13*
Cc1ccc(NC(=O)c2ccc(NCC3CCCO3)c([N+](=O)[O-])c2)cc1Cl (stereo not given),132,4,5,8.2*
Cc1ccccc1-n1nc2c(c1NC(=O)CC(C)C)CS(=O)C2 (stereo not given),383,20,3,0
O=C(/C=C/c1c(Cl)cccc1Cl)Nc1ccncc1,0.0*,-27,6,-3
COc1ccc(-c2csc(NC(C)c3nc4cc(C(F)(F)F)ccc4n3CCOCCO)n2)cc1 (stereo not given),·,·,11,-3
CCOc1ccc(CSc2nc(C)cc(COC)c2C#N)cc1OCC,208,-3,25,-1
COc1ccc(C2C3=C(N=C4SCC(=O)N42)c2ccccc2CC3)cc1 (stereo not given),805,38*,8,0
Cn1c(-c2c(N)n(CCCc3ccccc3)c3nc4ccccc4nc23)nc2ccccc21,·,41*,·,·
Cc1ccc(-c2nnc(SCC(=O)N3CC(C)CC(C)C3)o2)cc1C (stereo not given),149,14,37,0
CC(=O)Oc1ccc(/C(C)=N\N2CCN(Cc3ccc(Cl)cc3)CC2)cc1,454,40,13,1
O=C1/C(=C/c2cccs2)SC(=S)N1c1ccccc1,197,-10,9,0
CN1CCN(C(=S)Nc2ccc(Cl)c(Cl)c2)CC1,105,48*,-18,0
Cc1ccc(NC(=O)c2ccc(NCc3ccco3)c([N+](=O)[O-])c2)cc1Cl,566,15,15,31*
Cc1cc(C)n(C(C[N+](=O)[O-])c2ccc(Cl)cc2)n1 (stereo not given),243,101*,22,1
OC(CSc1ccccc1Cl)CN1CCN(c2ccccc2F)CC1 (stereo not given),303,44,24,0
Cc1ccc(C(=O)NCc2ccco2)cc1[N+](=O)[O-],120,44,24,-1
CC1CCc2cc(F)cc3c(=O)c(C(=O)O)cn1c23 (stereo not given),478,102*,11,0
CCOc1ccc(S(=O)(=O)NCc2ccccn2)cc1,340,42*,-1,1
COc1cc(NC(=O)c2ccc(C)cc2)ccc1NC(=O)c1cc2ccccc2o1,232,20,4,0
O=C(N/N=C/c1ccc(F)cc1)c1ccccc1,73,32*,-1,-9
COc1ccc(S(=O)(=O)N2CCOCC2)cc1NC(=O)c1ccc(=O)[nH]c1,·,·,-10,·
COCCCC1CCN(Cc2cn[nH]c2-c2cc(OC)c(OC)c(OC)c2)CC1,128,26*,-10,0
N#C/C(=C\c1ccc(F)c(F)c1)C(=O)NC1CCCCC1,525,60*,3,1
SMILES,T cell modulator,NALP1 inh,NLRP3 yeast inh,Bfl-1 A1 inh
COc1cccc(OC)c1-c1nnc(-c2cn(C)c3ccccc23)o1,33*,3,-3,0
Cc1cnc(NC(=O)CCCNC(=O)c2ccc(Cl)cc2)s1,376,·,13,0
Cc1ncc([N+](=O)[O-])n1Cc1cccc(F)c1,72*,10,-4,1
CCN(C[C@H]1N[C@@](Cc2ccccc2)(C(=O)OC)[C@H]2C(=O)N(Cc3ccccc3)C(=O)[C@@H]12)C(=O)Nc1ccc(C(F)(F)F)cc1,344,·,19,1
CS(=O)(=O)c1nc(-c2ccco2)cc(C(F)(F)F)n1,652,61*,37,?
O=C(OCc1cccc(F)c1)c1ccc2c(=O)n3c(nc2c1)CCC3,226,35*,0,0
